High-throughput results deposited in PubChem BioAssay by several laboratories.
Rows were chosen to be rich in hits. Some 4% of all compounds tested hit in one or more screens of this group.
ABHD5 PLIN5 PPI = ABHD5-PLIN5 interaction inhibitors, primary screen, cell lysate, split luciferase complementation, luminescence; Perilipin-5 (Homo sapiens) + 1-acylglycerol-3-phosphate O-acyltransferase ABHD5 (Homo …; Split G. princeps luciferase complementation, 4 h; inhibition, % at 4 µM; hit rate 0.78% among 360,000; AID 602281, 2012;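 active means inhibition above the mean inhibition across every tested compound plus 3 SD, cut at about 22% in these data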;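 further: 0% = DMSO only wells and the 100% control is not disclosed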
Granule exo inh = LAMP-1 surface exposure blockers, TALL-104 cells – cell-based, flow cytometry, MLPCN library, primary screen; TALL-104 LAMP-1 surface exposure; cells stimulated with thapsigargin and PMA; inhibition, % at 10 µM; hit rate 0.66% among 360,000; AID 651702, 2012;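 active means inhibition above about 55%, limit read from the data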
Mdm2-MdmX inh = inhibitors of human Mdm2-MdmX association, primary screen, cell-based, luminescence, split luciferase, SaOS-2, uHTS; Protein Mdm4 (Homo sapiens) + E3 ubiquitin-protein ligase Mdm2 (Homo sapiens), …; SaOS-2 split-luciferase Mdm2/MdmX complementation; inhibition, % at 8 µM; hit rate 3% among 330,000; AID 485346, 2010;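 active means inhibition of at least 50% at 8 µM in the primary screen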
Target sequence (O15151 whole entry, looked up): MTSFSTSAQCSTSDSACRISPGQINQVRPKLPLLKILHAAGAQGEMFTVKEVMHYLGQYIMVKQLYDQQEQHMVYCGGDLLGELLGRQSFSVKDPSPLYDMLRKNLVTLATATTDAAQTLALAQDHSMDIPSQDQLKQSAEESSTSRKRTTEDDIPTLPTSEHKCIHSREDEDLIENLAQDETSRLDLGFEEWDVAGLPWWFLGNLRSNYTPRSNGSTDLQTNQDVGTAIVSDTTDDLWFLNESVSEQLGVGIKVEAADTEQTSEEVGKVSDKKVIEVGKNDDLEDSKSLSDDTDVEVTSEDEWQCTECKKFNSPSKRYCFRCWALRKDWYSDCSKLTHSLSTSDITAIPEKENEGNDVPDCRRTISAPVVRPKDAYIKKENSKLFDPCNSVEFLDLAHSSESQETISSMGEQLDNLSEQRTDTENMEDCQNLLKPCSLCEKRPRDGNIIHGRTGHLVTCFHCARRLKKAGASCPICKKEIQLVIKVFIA
Target sequence (Q00987 whole entry, looked up): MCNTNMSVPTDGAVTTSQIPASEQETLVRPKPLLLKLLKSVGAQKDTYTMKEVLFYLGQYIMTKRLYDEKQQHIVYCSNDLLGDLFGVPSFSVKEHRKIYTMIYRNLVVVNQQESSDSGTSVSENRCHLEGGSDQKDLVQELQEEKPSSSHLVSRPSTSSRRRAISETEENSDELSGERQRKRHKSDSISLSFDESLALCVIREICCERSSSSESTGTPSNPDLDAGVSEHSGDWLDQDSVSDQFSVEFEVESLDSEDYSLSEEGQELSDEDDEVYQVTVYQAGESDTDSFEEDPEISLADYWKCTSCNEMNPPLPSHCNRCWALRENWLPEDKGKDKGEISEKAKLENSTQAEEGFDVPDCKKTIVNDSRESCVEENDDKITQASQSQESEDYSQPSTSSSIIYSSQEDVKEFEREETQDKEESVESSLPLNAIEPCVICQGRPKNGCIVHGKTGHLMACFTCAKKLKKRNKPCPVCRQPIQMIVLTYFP
UPR XBP1 act = activators of adaptive XBP1 UPR arm, primary screen, cell-based, CHO-XBP1 luciferase reporter, luminescence, uHTS. activation, % at 20 µM. hit rate 0.33% among 330,000. AID 463104, 2010. IRE1-XBP1 UPR activation; percent of tunicamycin response, DMSO as zero;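 active means versus positive control, 20 µM dose yields 30% or more activation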;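 further: 100% = tunicamycin at 10 µg/mL and 0% = DMSO only wells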
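Material: IRE1-XBP1 luciferase reporter CHO line / Quantity: one thousand reporter cells per well / Buffer or medium: F12 with 10% serum / Compound: 20 µM single concentration, DMSO 1% / Times: 6 h treatment, 37 °C / Detection: Steady-Glo luciferase glow luminescence, 10 min after reagent addition / Benchmarks: tunicamycin high, DMSO low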
CHOP UPR activ = activators of apoptotic CHOP UPR arm, primary screen, cell-based, CHO-CHOP luciferase reporter, luminescence, uHTS; UPR activation; percent of tunicamycin response over DMSO baseline; activation, % at 10 µM; hit rate 0.34% among 330,000; AID 449763, 2010;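 active means at 10 µM dose, activation of 40% or more, normalized to positive control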;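 further: 100% = tunicamycin at 10 µg/mL and 0% = DMSO alone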
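Evaluation: % reporter activation, DMSO baseline versus tunicamycin full activation; System: CHO-CHOP luciferase reporter cell line; Input: 500 cells/well; Incubation: 6 h compound treatment, 37 °C; Measured by: Steady-Glo luciferase luminescence; Dosing: one dose, 10 µM in 0.5% DMSO; Buffer or medium: F12 medium, 10% FBS; Benchmarks: positive tunicamycin 10 µg/mL, negative DMSO alone.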
Mdm2 MdmX conf = Mdm2-MdmX complex disruptors, retested hits, confirmation, luminescence, single concentration; shares compounds with Mdm2-MdmX inh; Mdm2-MdmX binding, luminescent assay; inhibition, % at 8 µM; hit rate 55% among 10,000; in the data active means inhibition above about 40%
FLuc counter = full-length luciferase signal inhibition, confirmation, counter-screen for Mdm2/MdmX interaction inhibitor project, cell-based, single concentration, SaOS-2. SaOS-2 full-length luciferase counterscreen, luminescence. shares compounds with Mdm2-MdmX inh. hit rate 77% among 6,200. inhibition, % at 8 µM. AID 504607, 2011;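 active means mean inhibition at 8 µM reaching about 37%, which flags the compound as non-specific, limit read from the data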;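 further: p53-null SaOS-2 cells with luciferase driven by a doxycycline-inducible promoter; compound on cells about two nights before reading with doxycycline added after day one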
* = called active by the depositor; . = not tested or not shown.

SMILES	ABHD5 PLIN5 PPI	Granule exo inh	Mdm2-MdmX inh	UPR XBP1 act	CHOP UPR activ	Mdm2 MdmX conf	FLuc counter
CC(C)n1cnc2c(Nc3ccc(F)c(Cl)c3)nc(NCCO)nc21	5	-7	25	13	3	.	.
COC(=O)c1c(NC(=O)CN2CCC3(O)CCCCC3C2c2cc(OC)ccc2OC)sc(C)c1C (stereo not given)	-6	1	40	2	1	.	.
CC(C)(C)c1ccc(C2CC2C(=O)N/N=C\c2ccc[nH]2)cc1 (stereo not given)	-4	3	84*	4	4	73*	31
CCN(CC)S(=O)(=O)c1ccc(Cl)c(NC(=S)NC(=O)C2CCCC2)c1	-5	-4	50*	5	3	15	.
C=CC(=O)Nc1cccc(Oc2cc(Cl)nc3[nH]ccc23)c1	7	5	80*	-2	3	72*	42*
COc1ccc(Cl)cc1NC(=O)CC(=O)Nc1cc(Cl)ccc1OC	2	4	66*	2	0	17	.
Cc1ccc2[nH]c(=O)c(CN(Cc3cccs3)Cc3nnnn3Cc3ccccc3)cc2c1	-11	-1	50	2	4	21	.
COC(=O)/C=C\C(C#N)(C#N)N=Cc1ccc(OC)cc1	8	48	.	.	.	.	.
Cc1ccc(/C=C2\SC(=S)N(CCCC(=O)Nc3ccccn3)C2=O)cc1	3	-10	69*	-8	-11	68*	52*
CCOC(=O)c1c(NC(=S)NC(=O)c2cnn(CC)c2)sc2c1CCC(C)C2 (stereo not given)	-4	1	54*	7	-2	8	.
NC1=NC(=Nc2cccc(Cl)c2)c2ccccc21	4	2	51*	-2	4	16	.
COc1ccc(/C=C\C(=O)O[C@@H]2C(O)C(O[C@@H]3OC(C)[C@H](O[C@@H]4OCC(O[C@H]5O[C@H](CO)[C@@H](O)C(O)C5O)C(O)C4O)C(O)C3O)[C@H](OC(=O)[C@]34CCC(C)(C)C[C@@H]3C3=CCC5[C@@]6(C)CC(O)C(O[C@@H]7OC(CO)C(O)[C@H](O)[C@H]7O)[C@@](C)(C(=O)O)C6CC[C@@]5(C)[C@]3(CO)CC4)O[C@H]2C)cc1 (stereo not given in full)	16	11	79*	21	5	59*	17
CCCN1CCN(C(=O)c2ccccc2-c2nc3ccccc3s2)CC1	-2	0	-28	-2	0	.	.
CC1=CC(=Nc2c(C)n(C)n(-c3ccccc3)c2=O)C=CC1=O	.	.	69*	1	5	8	.
CN(C)CCCNC(=O)C[C@H]1C[C@H](C(=O)N2CCCCC2)[C@@]2(CCc3ccccc3)c3[nH]c4ccc(Cl)cc4c3CCN2C1=O	22*	9	97*	15	6	91*	51*
C/C=C/c1ccc(OCCOc2cc(C=O)ccc2OC)c(OC)c1	-14	2	-68	4	8	.	.
CCOCCCn1c(SCc2nc3sc(C(=O)O)c(C)c3c(=O)[nH]2)nnc1-c1ccc(Cl)cc1	-3	-1	-1	-5	1	.	.
O=C(Nc1ccccc1NC(=O)c1ccc(F)cc1)c1ccc(F)cc1	-6	4	0	-3	1	.	.
CCCn1c(C(C)Nc2nc(-c3cccc(Br)c3)cs2)nc2ccccc21 (stereo not given)	-16	-1	-1	-3	2	.	.
Cc1ccc(-c2nn3c(C)nnc3c3ccccc23)cc1S(=O)(=O)NCCO	-9	-4	38	-2	-1	.	.
Cc1cccc(C)c1OCc1n[nH]c(=S)o1	7	0	3	4	-2	.	.
Cc1sc2ncnc(N3CCC(C(=O)NCC(=O)Nc4ccc(F)c(F)c4)CC3)c2c1C	0	1	36	-4	1	.	.
COc1ccc(CCn2c(N)c(C(=O)NCc3ccco3)c3nc4ccccc4nc32)cc1	21	-2	21	-1	2	.	.
CCN(CC)CCN(C(=O)/C=C/c1cccs1)c1nc2ccc(F)cc2s1	0	39	52*	-5	0	20	.
CCOC(=O)N(C)c1c(CC)nc2c(OCC(=O)C(C)(C)C)cccn12	-10	-1	.	.	.	.	.
SMILES	ABHD5 PLIN5 PPI	Granule exo inh	Mdm2-MdmX inh	UPR XBP1 act	CHOP UPR activ	Mdm2 MdmX conf	FLuc counter
CCN(CC)C(=O)Cn1c(C)c(/C=C/c2cc[n+](C)cc2)c2ccccc21	4	5	11	-5	0	.	.
CCOc1ccccc1N1CCN(C(=O)c2cc(-c3cc(OC)ccc3OC)nc3ccccc23)CC1	6	7	73*	-3	4	46*	62*
COc1ccc(Nc2oc(COc3cccc(C)c3)nc2C#N)cc1	-10	11	63*	-3	4	48*	90*
CCOC(=O)COC(=O)c1ccc(Oc2cc(C)nc(SC)n2)cc1	4	0	8	2	3	.	.
CCc1ccc(-c2cc(C)no2)cc1S(=O)(=O)N1CCN(c2ccccc2)CC1	-4	2	60*	-7	4	43*	47*
O=C(COC(=O)c1nc(Cl)c(Cl)c(Cl)c1Cl)NCc1ccccc1	13	4	54*	-1	4	32	.
O=C(CN1C(=O)c2ccc([N+](=O)[O-])cc2C1=O)NC1CCS(=O)(=O)C1 (stereo not given)	6	2	3	-1	-1	.	.
O=C(Nc1cnc2ccccc2c1)c1cccnc1	-6	-1	-52	-1	2	.	.
COc1ccc(C(=O)N=C2SC3CS(=O)(=O)CC3N2Cc2ccc(F)cc2)cc1 (stereo not given)	1	-1	51*	-3	1	41*	65*
CCc1ccn2cc(-c3ccc4c(c3)OCO4)nc2c1	0	2	62*	-10	-10	53*	92*
O=C(c1ccc2c(=O)n3c(nc2c1)CCCCC3)N1CCN(C(c2ccccc2)c2ccccc2)CC1	2	4	63*	3	5	22	.
CCN1CC(C)C(O)(c2ccccc2)CC1C (stereo not given)	3	-2	14	-1	0	.	.
Cc1cc2nc(C3CCCN(C(=S)Nc4ccccc4)C3)[nH]c2cc1C (stereo not given)	-3	6	51*	-4	0	-13	.
O=C(/C=C/c1ccccc1)NC(NC(=S)Nc1ccc(Cl)cc1Cl)C(Cl)(Cl)Cl (stereo not given)	-8	13	95*	6	31	92*	23
